Activity calls are given as the source filed them. The calls are words filed in the database; no cut-off is given here. Where a SMILES comes first, the peptide text is derived from it. Bridges are numbered along the chain shown (N, C = ends).
Legend:
[Haemophilus] ducreyi [1] = Bactericidal activity against Haemophilus ducreyi 35000HP assessed as survival at 0.2 ug/ml by antibacterial susceptibility test relative to control; type: functional
How it was run: (§1)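 Viable bacteria counted by plating. Survival expressed as percentage of peptide-free control wells. Means ± standard errors of three independent assays; mixed-model analysis with Sidak adjustment, P<0.05.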

[Haemophilus] ducreyi [2] = Bactericidal activity against Haemophilus ducreyi 35000HP assessed as survival at 20 ug/ml by antibacterial susceptibility test relative to control; type: functional, organism-based; how it was run: as §1
[Haemophilus] ducreyi [3] = Bactericidal activity against Haemophilus ducreyi CIP542 assessed as survival at 20 ug/ml by antibacterial susceptibility test relative to control; type: functional, organism-based; how it was run: as §1
[Haemophilus] ducreyi [4] = Bactericidal activity against Haemophilus ducreyi CIP542 assessed as survival at 0.2 ug/ml by antibacterial susceptibility test relative to control; type: functional; how it was run: as §1
[Haemophilus] ducreyi [5] = Bactericidal activity against Haemophilus ducreyi 35000HP assessed as survival at 2 ug/ml by antibacterial susceptibility test relative to control; type: functional, organism-based; how it was run: as §1
[Haemophilus] ducreyi [6] = Bactericidal activity against Haemophilus ducreyi 35000HP assessed as survival at 0.5 ug/ml by twofold serial dilution assay relative to control; type: functional
How it was run: (§2)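 Mid-log-phase cells were suspended in 10 mM sodium phosphate (pH 7.4) with 1% brain-heart infusion broth and exposed to peptide dilutions for 1 h, at 33°C for H. ducreyi or 37°C for E. coli. Survivors were counted by plating, and survival was expressed as a percent of peptide-free control wells. Values are means of three independent assays.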

Escherichia coli [7] = experiment: Bactericidal activity against Escherichia coli ML35 assessed as survival at 0.5 ug/ml by twofold serial dilution assay relative to control; type: functional; how it was run: as §2
[Haemophilus] ducreyi [8] = Bactericidal activity against Haemophilus ducreyi CIP542 after 48 to 72 hrs by radial diffusion assay; type: functional; settings: read-out: MEC
How it was run: (§3)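 Radial diffusion assay with salts omitted from the agarose underlay. Activity units are taken from inhibition zones around peptide-loaded wells. MEC is the x intercept of the best-fit line of activity against peptide concentration. Where fewer than two concentrations were active, MEC is recorded as >158 μg/ml, the assay's upper limit. Values are means of three independent assays, each run in duplicate.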

[Haemophilus] ducreyi [9] = Bactericidal activity against Haemophilus ducreyi 35000HP after 48 to 72 hrs by radial diffusion assay; type: functional; settings: read-out: MEC; how it was run: as §3
Escherichia coli [10] = experiment: Bactericidal activity against Escherichia coli ML35 assessed as survival at 2 ug/ml by tenfold serial dilution assay relative to control; type: functional; how it was run: as §2
Escherichia coli [11] = experiment: Bactericidal activity against Escherichia coli ML35 after 48 to 72 hrs by radial diffusion assay; type: functional; settings: read-out: MEC; how it was run: as §3
[Haemophilus] ducreyi [12] = Bactericidal activity against Haemophilus ducreyi 35000HP assessed as survival at 2 ug/ml by tenfold serial dilution assay relative to control; type: functional; how it was run: as §2
Escherichia coli [13] = experiment: Bactericidal activity against Escherichia coli ML35 assessed as survival at 20 ug/ml relative to control; type: functional; how it was run: as §1
[Haemophilus] ducreyi [14] = Bactericidal activity against Haemophilus ducreyi 35000HP assessed as survival at 2 ug/ml relative to control; type: functional; how it was run: as §1

Row | SMILES | Activity ([Haemophilus] ducreyi [1]) | Activity ([Haemophilus] ducreyi [2]) | Activity ([Haemophilus] ducreyi [3]) | Activity ([Haemophilus] ducreyi [4]) | Activity ([Haemophilus] ducreyi [5]) | Activity ([Haemophilus] ducreyi [6]) | Activity (Escherichia coli [7]) | minimal effective concentration ([Haemophilus] ducreyi [8]) | minimal effective concentration ([Haemophilus] ducreyi [9]) | Activity (Escherichia coli [10]) | minimal effective concentration (Escherichia coli [11]) | Activity ([Haemophilus] ducreyi [12]) | Activity (Escherichia coli [13]) | Activity ([Haemophilus] ducreyi [14])
1 | CC[C@H](C)[C@@H]1NC(=O)[C@H](CCCNC(=N)N)NC(=O)[C@H](Cc2ccc(O)cc2)NC(=O)[C@H](CCC(=O)O)NC(=O)[C@H](CCC(N)=O)NC(=O)[C@H](CO)NC(=O)[C@H](CCCNC(=N)N)NC(=O)[C@@H]2CSSC[C@@H](C(=O)N[C@@H](CC(C)C)C(=O)N[C@@H](CCCNC(=N)N)C(=O)N[C@@H](CCCCN)C(=O)O)NC(=O)[C@@H]3NC(=O)[C@H](C)NC(=O)[C@H](Cc4ccc(O)cc4)NC(=O)[C@H]([C@@H](C)O)NC(=O)[C@H](CC(N)=O)NC(=O)[C@H]4CCCN4C(=O)[C@H](CSSC[C@H](NC(=O)[C@H](CCCNC(=N)N)NC(=O)[C@H](C)NC(=O)[C@H]([C@@H](C)O)NC(=O)CNC(=O)[C@H](Cc4ccc(O)cc4)NC(=O)CNC(=O)[C@@H](NC(=O)[C@@H](NC(=O)[C@H](CCCNC(=N)N)NC(=O)[C@H](CC(=O)O)NC(=O)[C@H](CC(C)C)NC(=O)[C@@H](N)CCC(=O)O)[C@@H](C)CC)CSS3)C(=O)N[C@@H](CCCNC(=N)N)C(=O)N[C@@H](CCCCN)C(=O)N[C@@H](CCCCN)C(=O)N2)NC(=O)[C@H](CCCNC(=N)N)NC(=O)CNC1=O | inactive | inactive | inactive | inactive | inactive |  |  |  |  |  |  |  |  | 
2 | CC[C@H](C)[C@H](NC(=O)[C@H](CCCCN)NC(=O)[C@H](CCC(=O)O)NC(=O)[C@H](CCCCN)NC(=O)[C@H](CO)NC(=O)[C@H](CCCCN)NC(=O)[C@H](CCCNC(=N)N)NC(=O)[C@H](Cc1ccccc1)NC(=O)[C@H](Cc1ccccc1)NC(=O)[C@H](CC(=O)O)NC(=O)CNC(=O)[C@H](CC(C)C)NC(=O)[C@@H](N)CC(C)C)C(=O)NCC(=O)N[C@@H](CCCCN)C(=O)N[C@@H](CCC(=O)O)C(=O)N[C@@H](Cc1ccccc1)C(=O)N[C@@H](CCCCN)C(=O)N[C@@H](CCCNC(=N)N)C(=O)N[C@H](C(=O)N[C@H](C(=O)N[C@@H](CCC(N)=O)C(=O)N[C@@H](CCCNC(=N)N)C(=O)N[C@H](C(=O)N[C@@H](CCCCN)C(=O)N[C@@H](CC(=O)O)C(=O)N[C@@H](Cc1ccccc1)C(=O)N[C@@H](CC(C)C)C(=O)N[C@@H](CCCNC(=N)N)C(=O)N[C@@H](CC(N)=O)C(=O)N[C@@H](CC(C)C)C(=O)N[C@H](C(=O)N1CCC[C@H]1C(=O)N[C@@H](CCCNC(=N)N)C(=O)N[C@H](C(=O)N[C@@H](CCC(=O)O)C(=O)N[C@@H](CO)C(=O)O)[C@@H](C)O)C(C)C)[C@@H](C)CC)C(C)C)[C@@H](C)CC [CATHELICIDIN] | inactive | inactive | inactive | inactive | inactive | 43% | 3% | > 158 µg/mL | > 158 µg/mL | 5% | 6.2 µg/mL | 16% |  | 
3 | CC[C@H](C)[C@@H]1NC(=O)[C@H](CCCCN)NC(=O)[C@H]([C@@H](C)O)NC(=O)[C@H](Cc2ccccc2)NC(=O)[C@H]([C@@H](C)CC)NC(=O)[C@@H]2CCCN2C(=O)[C@@H]2CSSC[C@@H](C(=O)N[C@@H](CCCCN)C(=O)O)NC(=O)[C@@H]3CSSC[C@H](NC(=O)[C@H](CC(N)=O)NC(=O)[C@H](Cc4ccc(O)cc4)NC(=O)[C@H](Cc4cnc[nH]4)NC(=O)[C@@H](N)CC(=O)O)C(=O)N[C@@H](C(C)C)C(=O)N[C@@H](CO)C(=O)N[C@@H](CO)C(=O)NCC(=O)NCC(=O)N[C@@H](CCC(N)=O)C(=O)N[C@@H](CSSC[C@H](NC(=O)[C@H]([C@@H](C)O)NC(=O)CNC(=O)[C@H](CCC(N)=O)NC1=O)C(=O)N[C@@H](Cc1ccc(O)cc1)C(=O)N[C@@H](CCCNC(=N)N)C(=O)NCC(=O)N[C@@H](CCCCN)C(=O)N[C@@H](C)C(=O)N[C@@H](CCCCN)C(=O)N3)C(=O)N[C@@H](CC(C)C)C(=O)N[C@@H](Cc1ccc(O)cc1)C(=O)N[C@@H](CO)C(=O)N[C@@H](C)C(=O)N2 (H-DHYNCVSSGGQCLYSACPIFTKIQGTCYRGKAKCCK-OH; disulfide 5-34, 12-27, 17-35) | inactive | inactive | inactive | inactive | inactive |  |  |  |  |  |  |  |  | 
4 | CC[C@H](C)[C@@H]1NC(=O)[C@H](CCCNC(=N)N)NC(=O)[C@H](Cc2ccc(O)cc2)NC(=O)[C@H](CCC(=O)O)NC(=O)[C@H](CCC(N)=O)NC(=O)[C@H](CO)NC(=O)[C@H](CCCNC(=N)N)NC(=O)[C@@H]2CSSC[C@@H](C(=O)N[C@@H](CC(C)C)C(=O)N[C@@H](CCCNC(=N)N)C(=O)N[C@@H](CCCCN)C(=O)O)NC(=O)[C@@H]3CSSC[C@H](NC(=O)[C@@H](NC(=O)[C@H](CCCNC(=N)N)NC(=O)[C@H](CC(=O)O)NC(=O)[C@H](CC(C)C)NC(=O)[C@@H](N)CCC(=O)O)[C@@H](C)CC)C(=O)NCC(=O)N[C@@H](Cc4ccc(O)cc4)C(=O)NCC(=O)N[C@@H]([C@@H](C)O)C(=O)N[C@@H](C)C(=O)N[C@@H](CCCNC(=N)N)C(=O)N[C@@H](CSSC[C@H](NC(=O)[C@H](CCCNC(=N)N)NC(=O)CNC1=O)C(=O)N1CCC[C@H]1C(=O)N[C@@H](CC(N)=O)C(=O)N[C@@H]([C@@H](C)O)C(=O)N[C@@H](Cc1ccc(O)cc1)C(=O)N[C@@H](C)C(=O)N3)C(=O)N[C@@H](CCCNC(=N)N)C(=O)N[C@@H](CCCCN)C(=O)N[C@@H](CCCCN)C(=O)N2 (H-ELDRICGYGTARCRKKCRSQEYRIGRCPNTYACCLRK-OH; disulfide 6-33, 13-27, 17-34) |  |  |  |  |  |  |  | > 158 µg/mL | > 158 µg/mL |  | 12.6 µg/mL |  | <7% | >84%
5 | CC[C@H](C)[C@@H]1NC(=O)[C@@H]2CSSC[C@@H]3NC(=O)[C@H](Cc4ccccc4)NC(=O)[C@H](C)NC(=O)[C@H](Cc4c[nH]c5ccccc45)NC(=O)[C@H](CC(C)C)NC(=O)[C@H](CCCNC(=N)N)NC(=O)CNC(=O)[C@H](CCC(N)=O)NC(=O)[C@H](Cc4ccc(O)cc4)NC(=O)[C@H]([C@@H](C)CC)NC(=O)[C@H](CSSC[C@H](NC(=O)[C@H](Cc4ccc(O)cc4)NC(=O)[C@@H](N)CSSC[C@@H](C(=O)O)NC3=O)C(=O)N[C@@H](CCCNC(=N)N)C(=O)N[C@@H]([C@@H](C)CC)C(=O)N3CCC[C@H]3C(=O)N[C@@H](C)C(=O)N2)NC(=O)[C@H]([C@@H](C)O)NC(=O)CNC(=O)[C@H](Cc2ccc(O)cc2)NC(=O)[C@H](CCCNC(=N)N)NC(=O)[C@H](CCCNC(=N)N)NC(=O)[C@H](CCC(=O)O)NC(=O)CNC(=O)[C@H](C)NC1=O (H-CYCRIPACIAGERRYGTCIYQGRLWAFCC-OH; disulfide 1-29, 3-18, 8-28) | inactive | inactive | inactive | inactive | inactive |  |  |  |  |  |  |  | 10% | 

From ChEMBL document CHEMBL1154416, “Haemophilus ducreyi is resistant to human antimicrobial peptides” (2007)
